From ChEMBL document CHEMBL4004837, “Synthesis and Characterization of Urofuranoic Acids: In Vivo Metabolism of 2-(2-Carboxyethyl)-4-methyl-5-propylfuran-3-carboxylic Acid (CMPF) and Effects on in Vitro Insulin Secretion” (J Med Chem, 2017)

How the values were obtained:
[1] = system: Plasma; assay: Plasma concentration in human; assay type: ADME, cell-free
[2] = Initial plasma concentration in mouse at 3 mg/kg, iv; assay type: ADME, organism-based
Method in brief: (§1)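 Mouse pharmacokinetics after single intravenous CMPF dosing at 1 or 3 mg/kg. Plasma exposure was followed over time to derive AUC, C0, terminal half-life, clearance and volume of distribution.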

[3] = Half life in mouse at 3 mg/kg, iv; assay type: ADME, organism-based; details: in vivo; method in brief: as §1
[4] = Clearance in mouse at 3 mg/kg, iv; assay type: ADME, organism-based; details: in vivo
[5] = Volume of distribution in mouse at 1 mg/kg, iv; assay type: ADME, organism-based; details: in vivo; method in brief: as §1
[6] = Volume of distribution in mouse at 3 mg/kg, iv; assay type: ADME, organism-based; details: in vivo; method in brief: as §1
[7] = (§2) Drug metabolism in CD1 mouse muscle assessed as loss of C2 carboxyl during fragmentation at 6 mg/kg, ip dosed once daily for 3 days followed by dosing of 1:1 mixtures of 2-(2-Carboxyethyl)-4-methyl-5-(1-propyl-1-13C)furan-3-carboxylic Acid and test compound on day 4 and 5 measured 1 hr post dose on day 5 by HPLC-MS analysis; assay type: ADME, organism-based, Muscle tissue; details: in vivo
Method in brief: (§3)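 Mice received CMPF 6 mg/kg intraperitoneally for three days, then 1:1 labeled/unlabeled CMPF mixtures on days four and five. On day five they were euthanized 1 h post-dose, and plasma, adipose, muscle and liver were collected. Samples were analysed by HPLC-MS, with MS/MS of product ions. Metabolites were identified by the distinctive isotope patterns from the 1:1 label mixture.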

[8] = system: Plasma; assay: as §2, with “plasma” for “muscle”, “2-(2-Carboxyethyl)-4-methyl-5-propyl-(3-13C-furan)-3-13Ccarboxylate” for “2-(2-Carboxyethyl)-4-methyl-5-(1-propyl-1-13C)furan-3-carboxylic Acid”; assay type: ADME, organism-based; details: in vivo
Method in brief: (§4)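 CMPF given 6 mg/kg i.p. once daily for three days. On days four and five, 1:1 mixtures of stable-isotope-labelled and unlabelled CMPF were dosed. Mice were killed 1 h after the day-five dose. Plasma, adipose, muscle and liver were collected and analysed by HPLC-MS (MS/MS for product ions). Metabolites were identified by their distinctive isotope patterns from the labelled/unlabelled mixture.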

[9] = system: Plasma; assay: (§5) Drug metabolism in CD1 mouse plasma assessed as glucuronide conjugate formation at 6 mg/kg, ip dosed once daily for 3 days followed by dosing of 1:1 mixtures of 2-(2-(Carboxy-13C)ethyl)-4-methyl-5-propylfuran-3-carboxylic-2-13C Acid and test compound on day 4 and 5 measured 1 hr post dose on day 5 by HPLC-MS analysis; assay type: ADME, organism-based; details: in vivo; method in brief: as §4
[10] = molecular target: CYP3A4 (Homo sapiens, UniProt P08684); assay: Inhibition of human microsomal CYP3A4 at 10 uM after 3 mins by single quad LC/MS analysis; assay type: ADME; details: microsomes
[11] = Suppression of glucose-stimulated insulin secretion in mouse pancreatic islet at 200 uM incubated for 24 hrs followed by glucose stimulation for 20 mins by HTRF assay; assay type: ADME, cell-based
Method in brief: (§6)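 Mouse islets treated with compounds at 200 µM. Insulin secretion was then measured under low- and high-glucose GSIS conditions and under KCl stimulation, and intracellular insulin content was measured. Mean of n = 4-5 experiments with SEM.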

[12] = system: Plasma; assay: (§7) Drug metabolism in CD1 mouse plasma assessed as glycerol conjugate formation at 6 mg/kg, ip dosed once daily for 3 days followed by dosing of 1:1 mixtures of 2-(2-Carboxyethyl)-4-methyl-5-(1-propyl-1-13C)furan-3-carboxylic Acid and test compound on day 4 and 5 measured 1 hr post dose on day 5 by HPLC-MS analysis; assay type: ADME, organism-based; details: in vivo; method in brief: as §4
[13] = system: Liver; assay: as §7, with “liver” for “plasma”; assay type: ADME, organism-based; details: in vivo; method in brief: as §3
[14] = system: Plasma; assay: as §7, with “monoacylglycerol” for “glycerol”; assay type: ADME, organism-based; details: in vivo; method in brief: as §4
[15] = as §7, with “muscle” for “plasma”, “monoacylglycerol” for “glycerol”; assay type: ADME, organism-based, Muscle tissue; details: in vivo; method in brief: as §3
[16] = system: Liver; assay: as §7, with “liver” for “plasma”, “monoacylglycerol” for “glycerol”; assay type: ADME, organism-based; details: in vivo; method in brief: as §3
[17] = as §7, with “adipose” for “plasma”, “oxidative metabolites” for “glycerol conjugate”; assay type: ADME, organism-based, Adipose tissue; details: in vivo; method in brief: as §3
[18] = system: Liver; assay: as §5, with “liver” for “plasma”, “glycerol” for “glucuronide”; assay type: ADME, organism-based; details: in vivo; method in brief: as §3
[19] = as §5, with “adipose” for “plasma”, “glycerol” for “glucuronide”; assay type: ADME, organism-based, Adipose tissue; details: in vivo; method in brief: as §3
[20] = as §5, with “adipose” for “plasma”, “monoacylglycerol” for “glucuronide”; assay type: ADME, organism-based, Adipose tissue; details: in vivo; method in brief: as §3
[21] = system: Plasma; assay: as §5, with “diacylglycerol” for “glucuronide”; assay type: ADME, organism-based; details: in vivo; method in brief: as §4
[22] = system: Plasma; assay: as §5, with “oxidative metabolites” for “glucuronide conjugate”; assay type: ADME, organism-based; details: in vivo; method in brief: as §4
[23] = as §5, with “muscle” for “plasma”, “oxidative metabolites” for “glucuronide conjugate”; assay type: ADME, organism-based, Muscle tissue; details: in vivo; method in brief: as §3
[24] = system: Liver; assay: as §5, with “liver” for “plasma”, “oxidative metabolites” for “glucuronide conjugate”; assay type: ADME, organism-based; details: in vivo; method in brief: as §3
[25] = as §5, with “adipose” for “plasma”, “oxidative metabolites” for “glucuronide conjugate”; assay type: ADME, organism-based, Adipose tissue; details: in vivo; method in brief: as §3
[26] = (§8) Drug metabolism in CD1 mouse muscle assessed as glycerol conjugate formation at 6 mg/kg, ip dosed once daily for 3 days followed by dosing of 1:1 mixtures of 2-(2-Carboxyethyl)-4-methyl-5-propyl-(3-13C-furan)-3-13Ccarboxylateand test compound on day 4 and 5 measured 1 hr post dose on day 5 by HPLC-MS analysis; assay type: ADME, organism-based, Muscle tissue; details: in vivo; method in brief: as §3
[27] = as §8, with “adipose” for “muscle”; assay type: ADME, organism-based, Adipose tissue; details: in vivo; method in brief: as §3
[28] = as §8, with “monoacylglycerol” for “glycerol”; assay type: ADME, organism-based, Muscle tissue; details: in vivo; method in brief: as §3
[29] = system: Plasma; assay: as §8, with “plasma” for “muscle”, “diacylglycerol” for “glycerol”; assay type: ADME, organism-based; details: in vivo; method in brief: as §4
[30] = as §8, with “oxidative metabolites” for “glycerol conjugate”; assay type: ADME, organism-based, Muscle tissue; details: in vivo; method in brief: as §4
[31] = Effect on insulin content in glucose-stimulated mouse pancreatic islet at 200 uM incubated for 24 hrs followed by glucose stimulation for 20 mins by HTRF assay; assay type: ADME, cell-based; method in brief: as §6

Sequence of CYP3A4 (P08684 whole entry): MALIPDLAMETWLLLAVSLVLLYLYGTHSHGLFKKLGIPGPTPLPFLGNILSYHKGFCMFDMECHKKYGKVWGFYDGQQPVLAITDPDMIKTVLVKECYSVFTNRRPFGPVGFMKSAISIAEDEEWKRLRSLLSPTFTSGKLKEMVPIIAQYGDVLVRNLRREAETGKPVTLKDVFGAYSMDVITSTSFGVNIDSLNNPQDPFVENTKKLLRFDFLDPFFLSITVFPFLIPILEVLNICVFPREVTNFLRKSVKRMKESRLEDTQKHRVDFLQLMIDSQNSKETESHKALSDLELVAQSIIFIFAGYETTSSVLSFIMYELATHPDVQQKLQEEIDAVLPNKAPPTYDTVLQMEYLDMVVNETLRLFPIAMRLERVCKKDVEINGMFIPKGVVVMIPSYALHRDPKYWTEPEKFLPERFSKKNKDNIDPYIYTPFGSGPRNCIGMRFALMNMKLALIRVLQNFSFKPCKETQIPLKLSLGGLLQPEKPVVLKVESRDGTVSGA

CCCc1oc(CCC(=O)O)c(C(=O)O)c1C
Metabolite_Notdetected: Drug metabolism [12] | Drug metabolism [13] | Drug metabolism [14] | Drug metabolism [15] | Drug metabolism [16] | Drug metabolism [17] | Drug metabolism [18] | Drug metabolism [19] | Drug metabolism [20] | Drug metabolism [21] | Drug metabolism [22] | Drug metabolism [23] | Drug metabolism [24] | Drug metabolism [25] | Drug metabolism [26] | Drug metabolism [27] | Drug metabolism [28] | Drug metabolism [29] | Drug metabolism [30]
0.85 mL/min/kg: clearance [4]
0%: inhibition at 0.05 h, 10 µM [10]
20 to 40 µM: concentration [1]
130 µM: C0 [2]
Metabolite_Detected: Drug metabolism [7] | Drug metabolism [8] | Drug metabolism [9]
0.2 L/kg: Vd [5] | Vd [6]
Toxic: Activity [11]
3.27 h: half-life [3]
Non-Toxic: Activity [31]
